Assay results pooled from the literature.
Each line is one published result; the experiments were not run side by side. Values after ≈ are worked out from the molar mass of the structure shown.
Read-out: microbial growth

O=C1/C(=C/c2ccc3ccccc3c2O)NC(=S)N1c1ccccc1 — MIC (Bacillus cereus; broth dilution; ATCC14579): 24 µg/mL (≈ 69.3 µM)
N#CC(C#N)=C1SC(C(=O)c2ccc(Nc3cnccn3)cc2)=NN1c1ccc([N+](=O)[O-])cc1 — MIC (Salmonella enterica; broth dilution; ATCC13076 TYPHIMURIUM): 12.5 µg/mL (≈ 26.7 µM)
CCCS(=O)(=O)Oc1ccc(C=NNC(=O)CSc2nc3c(C)cccc3c(=O)n2-c2ccccc2)cc1OC — inhibition zone (Bacillus cereus; well diffusion; 20 µg/mL): 3 mm
O=c1oc2ccccc2c(Nc2ccccc2)c1I — MIC90 (Salmonella enterica; broth dilution; TYPHIMURIUM): 10 µg/mL (≈ 27.5 µM)
CC1(C)S[C@@H]2[C@H](NC(=O)[C@H](N)c3ccccc3)C(=O)N2[C@H]1C(=O)O — MIC (Salmonella enterica; broth dilution; ATCC14028; 12 h): 0.25 µg/mL (≈ 0.715 µM)
COc1ccc(N2N=C(C(=O)c3ccc(Nc4cnccn4)cc3)SC2=C(C#N)C#N)cc1 — MIC (Salmonella enterica; broth dilution; ATCC13076 TYPHIMURIUM): 6.25 µg/mL (≈ 13.8 µM)
Nc1ccc(S(=O)(=O)Nc2ncccn2)cc1 — MIC (Salmonella enterica; broth dilution; TYPHIMURIUM): 94 µg/mL (≈ 376 µM)
CNC(C)C1CCC(N)C(OC2C(N)CC(N)C(OC3OCC(C)(O)C(NC)C3O)C2O)O1 (centres unmarked) — MIC (Bacillus cereus; broth dilution): 2 µg/mL (≈ 4.19 µM)
N#CC(C#N)=C1SC(C(=O)c2ccc(Nc3cnccn3)cc2)=NN1c1ccccc1 — MIC (Salmonella enterica; broth dilution; ATCC13076 TYPHIMURIUM): 100 µg/mL (≈ 236 µM)
COc1ccc(C=NNC(=O)CSc2nc3c(C)cccc3c(=O)n2-c2ccccc2)cc1OS(C)(=O)=O — inhibition zone (Bacillus cereus; well diffusion; 20 µg/mL): 2 mm
[H]/N=C(/N)N[C@H]1[C@H](O)[C@@H](O)[C@H](O[C@@H]2O[C@@H](C)[C@](O)(C=O)[C@H]2O[C@@H]2O[C@@H](CO)[C@H](O)[C@@H](O)[C@@H]2NC)[C@@H](N/C(N)=N\[H])[C@@H]1O — MIC (Bacillus cereus; broth dilution; ATCC14579): 15 µg/mL (≈ 25.8 µM)
